From article PMC6648814 (ACS Omega, 2019)

Assays:
DfrB1 [1] = target: T1, DfrB1 (Escherichia coli, UniProt P00383); experiment: DfrB1 inhibition, spectrophotometric kinetic assay; assay type: biochemical; settings: for IC50: DfrB1 IC50, pH 7; for fold change of DfrB1 Ki relative to 1: greater Ki / weaker than 1; for Hill coefficient: DfrB1 inhibition, Hill plot; for inhibition of DfrB1 (in words): at the highest concentration that could be assayed
T1 sequence (P00383 1-78): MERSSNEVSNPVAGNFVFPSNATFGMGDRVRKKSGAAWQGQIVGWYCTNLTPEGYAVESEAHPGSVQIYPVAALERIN

hDfr = target: T2, hDfr (Homo sapiens, UniProt P00374); experiment: human Dfr inhibition, kinetic assay; assay type: biochemical; settings: for inhibition of hDfr (in words): selectivity
T2 sequence (P00374 1-187): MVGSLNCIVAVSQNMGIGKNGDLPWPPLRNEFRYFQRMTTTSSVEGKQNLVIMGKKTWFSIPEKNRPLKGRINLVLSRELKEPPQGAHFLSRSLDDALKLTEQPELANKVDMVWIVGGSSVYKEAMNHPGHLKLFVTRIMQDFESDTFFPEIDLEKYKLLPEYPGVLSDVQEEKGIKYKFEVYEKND
How it was run: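 His6-tagged human Dfr, purified by nickel affinity (stepwise imidazole in 0.1 M potassium phosphate, pH 8.0), then gel filtration in 0.1 M potassium phosphate, pH 7.5. Protein quantified by Bio-Rad assay. Kinetic assay at pH 7. Test compound tested up to the highest concentration that absorbance and precipitation allowed. IC50 determined per earlier method, with Ki calculated from IC50.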

apo-DfrB1 = settings: read-out: Kd1; binding on the apo-DfrB1; cited from earlier work
DfrB4 = target: T3, DfrB4 (Escherichia coli, UniProt Q8VNN1); experiment: DfrB4 inhibition, kinetic assay; assay type: biochemical
T3 sequence (Q8VNN1 1-78): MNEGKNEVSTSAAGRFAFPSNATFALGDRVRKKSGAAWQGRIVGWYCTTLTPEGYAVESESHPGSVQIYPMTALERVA

[2] = Solubility limit in assay medium; assay type: physicochemical; settings: 10% DMSO, aqueous with cosolvent or surfactant or cyclodextrin
DfrB1 [3] = target: T1, DfrB1; settings: DfrB1 substrate KM; cited from earlier work
E. coli expressing DfrB4 = settings: highest TMP concentration dissolved in the medium, 600 μg/mL; cited from earlier work

SMILES | Ki (DfrB1 [1]) [µM] | IC50 (DfrB1 [1]) [µM] | IC50 (hDfr) [µM] | Ki (DfrB4) [µM] | further results
O=C(O)c1ccc2[nH]c(-c3cccc(OCC(O)COc4cccc(-c5nc6cc(C(=O)O)ccc6[nH]5)c4)c3)nc2c1 [Compound 19] | 12 ± 3 | 400 ± 100 | > 500 | – | fold change of DfrB1 Ki relative to 1 (DfrB1 [1]): 3 fold
Nc1nc(=O)c2c([nH]1)NCC(CNc1ccc(C(=O)N[C@@H](CCC(=O)O)C(=O)O)cc1)=N2 [DHF, dihydrofolate] | – | – | – | – | Kd (apo-DfrB1): 120 µM
O=C(O)c1ccc2nc(-c3ccc(OCC(COc4ccc(-c5nc6ccc(C(=O)O)cc6[nH]5)cc4)(COc4ccc(-c5nc6ccc(C(=O)O)cc6[nH]5)cc4)COc4ccc(-c5nc6ccc(C(=O)O)cc6[nH]5)cc4)cc3)[nH]c2c1 [Compound 31] | 1.1 ± 0.3 | – | – | 1.9 ± 0.5 | fold lower DfrB1 Ki than the best inhibitors (DfrB1 [1]): 2- to 12 fold; Hill coefficient (DfrB1 [1]): 1.1 ± 0.4
O=C(O)c1ccc2[nH]c(-c3ccc(OCc4ccccc4COc4ccc(-c5nc6cc(C(=O)O)ccc6[nH]5)cc4)cc3)nc2c1 [Compound 33] | 7.4 ± 2.7 | – | – | 11 ± 1.3 | Hill coefficient (DfrB1 [1]): 1.1 ± 0.1; fold change of DfrB1 Ki relative to 1 (DfrB1 [1]): 2 fold; mode of inhibition (Dixon plot) (DfrB1 [1]; varying NADPH, saturating DHF, with respect to NADPH binding): competitive; inhibition of hDfr (in words) (hDfr): no inhibition
NC(=O)C1=CN([C@@H]2O[C@H](COP(=O)(O)OP(=O)(O)OC[C@H]3O[C@@H](n4cnc5c(N)ncnc54)[C@H](OP(=O)(O)O)[C@@H]3O)[C@@H](O)[C@H]2O)C=CC1 [NADPH] | – | – | – | – | Km (DfrB1 [3]): 1.6 ± 0.02 µM; Km (DfrB4; DfrB4 substrate KM): 2.8 ± 0.6 µM; Kd (apo-DfrB1): 2.5 µM
O=C(O)c1ccc2[nH]c(-c3ccc(OC/C=C/COc4ccc(-c5nc6cc(C(=O)O)ccc6[nH]5)cc4)cc3)nc2c1 [Compound 10] | 2.8 ± 0.8 | 90 ± 20 | > 400 | – | inhibition of hDfr (in words) (hDfr): did not inhibit
O=C(O)c1ccc2nc(-c3ccc(OCCC(O)COc4ccc(-c5nc6ccc(C(=O)O)cc6[nH]5)cc4Br)c(Br)c3)[nH]c2c1 (stereo not shown) [Compound 20b] | 2.6 ± 0.7 | 80 ± 20 | > 400 | 3.7 ± 0.7 | –
O=C(O)c1ccc2nc(-c3ccc(OCCCOc4ccc(-c5nc6ccc(C(=O)O)cc6[nH]5)cc4Br)c(Br)c3)[nH]c2c1 [Compound 21] | 1.7 ± 0.6 | 60 ± 20 | > 400 | – | –
COc1cc(Cc2cnc(N)nc2N)cc(OC)c1OC [TMP, Trimethoprim, reference compound] | 600 | – | – | 550 | TMP resistance conferred by DfrB4 expression (E. coli expressing DfrB4): complete resistance

Second part, led by results:

Ki (DfrB1 [1]) [µM] | IC50 (DfrB1 [1]) [µM] | IC50 (hDfr) [µM] | Ki (DfrB4) [µM] | SMILES | further results
6.1 | – | > 100 | – | O=C(O)c1ccc2[nH]c(-c3ccc(OCc4ccc(COc5ccc(-c6nc7cc(C(=O)O)ccc7[nH]6)cc5)cc4)cc3)nc2c1 [Compound 11] | solubility [2]: ≤ 100 µM; inhibition of hDfr (in words) (hDfr): did not inhibit
– | > 250 | – | – | O=C(O)c1ccc(OCCCCCCCCCCCCOc2ccc(C(=O)O)cc2)cc1 [Compound 15] | –
– | > 200 | – | – | O=C(O)CCc1ccc(OCCCCOc2ccc(CCC(=O)O)cc2)cc1 [Compound 17] | inhibition of DfrB1 (in words) (DfrB1 [1]): No inhibition was observed
– | > 200 | – | – | O=C(O)c1ccc2cc(-c3ccc(OCCCCCCCCOc4ccc(-c5ccc6cc(C(=O)O)ccc6c5)cc4)cc3)ccc2c1 [Compound 18] | inhibition of DfrB1 (in words) (DfrB1 [1]): abolished inhibition
– | > 500 | – | – | O=C(O)Cc1ccc(OCCCCCCOc2ccc(CC(=O)O)cc2)cc1 [Compound 16] | inhibition of DfrB1 (in words) (DfrB1 [1]): No inhibition was observed
– | > 500 | – | – | O=C(O)c1ccc(OCCCCCCOc2ccc(C(=O)O)cc2)cc1 [Compound 12] | –
3.5 ± 1.7 | 110 ± 10 | > 500 | 3.9 ± 0.9 | O=C(O)c1ccc2[nH]c(-c3ccc(OCCC(O)COc4ccc(-c5nc6cc(C(=O)O)ccc6[nH]5)cc4)cc3)nc2c1 (stereo not shown) [Compound 3] | inhibition of hDfr (in words) (hDfr): no inhibition
